According to ChEMBL document CHEMBL1157820, “Vaccinia virus virulence factor N1L is a novel promising target for antiviral therapeutic intervention” (J Med Chem, 2010):
Active and inactive are the calls of the source. No cut-off for these calls is given here.

Legend:
[1] = biological target: T1, N1L (Vaccinia virus, UniProt Q49PX0); experiment: Displacement of FITC-conjugated BH3-Bak peptide from Vaccinia virus recombinant N1L expressed in Escherichia coli BL21 (DE3) by fluorescence polarization assay; design: species or system Orthopoxvirus vaccinia
T1 sequence (Q49PX0 whole entry): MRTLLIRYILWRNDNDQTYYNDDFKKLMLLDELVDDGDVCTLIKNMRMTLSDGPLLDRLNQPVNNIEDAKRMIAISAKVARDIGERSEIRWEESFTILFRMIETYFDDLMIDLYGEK
In short: (§1)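 Fluorescence polarization competition: N1L or Bcl-XL incubated with 10 nM BH3-Bak peptide and titrated ligand. Bcl-XL run on the same plate as N1L. N1L tested at several concentrations, none below 500 nM. Normalized polarization vs log ligand fit to a variable-slope dose-response curve for competitive IC50.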

[2] = biological target: T1, N1L; experiment: Displacement of FITC-conjugated BH3-Bak peptide from 1 uM Vaccinia virus recombinant N1L expressed in Escherichia coli BL21 (DE3) by fluorescence polarization assay; design: species or system Orthopoxvirus vaccinia; in short: as §1
[3] = biological target: N1L (Vaccinia virus) (UniProt Q49PX0); experiment: Destabilizing effect on Vaccinia virus recombinant N1L expressed in Escherichia coli BL21 (DE3) assessed as decrease in equilibrium constant of protein dimerization at 100 uM by analytical ultracentrifugation; conditions: Orthopoxvirus vaccinia
In short: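 Sedimentation equilibrium AUC of N1L in PBS at 0.45, 0.15 and 0.05 mg/ml, with 2% DMSO and compound at 50–100 μM. Spun at 20,000 rpm, 20 °C, 24 h. Data fit to a monomer–dimer or monomer–dimer–tetramer equilibrium model to obtain the dimerization KD.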

[4] = Displacement of FITC-conjugated BH3-Bim peptide from Vaccinia virus N-terminal GST-fused F1L expressed in Escherichia coli BL21 (DE3) by fluorescence polarization assay; design: species or system Orthopoxvirus vaccinia
In short: (§2)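 Fluorescence polarization competition with 10 nM BH3-Bim peptide against F1L or Bcl-2, run alongside N1L, with titrated ligand and a variable-slope dose-response fit for IC50. F1L construct: residues 35–190 from vaccinia WR as N-terminal GST fusion, expressed in E. coli BL21(DE3) (500 μM IPTG, 20 °C, 18 h), finished on Superdex 200 in 20 mM Tris pH 8.0, 100 mM NaCl.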

[5] = biological target: N1L (Vaccinia virus) (UniProt Q49PX0); experiment: Binding affinity to Vaccinia virus recombinant N1L expressed in Escherichia coli BL21 (DE3) assessed as protein melting temperature at 106 uM by differential scanning calorimetry; conditions: Orthopoxvirus vaccinia
In short: (§3)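 DSC at 1 K/min scan rate under 3.0 atm. Samples in PBS with 1.0 mg/ml (71 μM) N1L, 2 or 5% DMSO, and compound at 71, 106 or 214 μM; DMSO-only reference. Melting temperature and enthalpy of unfolding (area under peak) taken from thermograms.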

[6] = biological target: N1L (Vaccinia virus) (UniProt Q49PX0); experiment: Binding affinity to Vaccinia virus recombinant N1L expressed in Escherichia coli BL21 (DE3) assessed as effect on enthalpy of protein unfolding at 106 uM by differential scanning calorimetry; conditions: Orthopoxvirus vaccinia; in short: as §3
[7] = biological target: T1, N1L; experiment: Displacement of FITC-conjugated BH3-Bak peptide from 0.5 uM Vaccinia virus recombinant N1L expressed in Escherichia coli BL21 (DE3) by fluorescence polarization assay; design: species or system Orthopoxvirus vaccinia; in short: as §1
[8] = test system: Vaccinia virus; experiment: Antiviral activity against GFP-expressing Vaccinia virus WR infected in african green monkey CV1 cells after 2.5 days by fluorescence assay; type: functional, organism-based; conditions: Orthopoxvirus vaccinia, CV-1, 60 h
[9] = test system: Vaccinia virus; experiment: Antiviral activity against GFP-expressing Vaccinia virus WR infected in human HT1080 cells after 2.5 days by fluorescence assay; type: functional, organism-based; conditions: Orthopoxvirus vaccinia, HT-1080, 60 h
[10] = Cytotoxicity against african green monkey CV1 cells at >100 uM after 2.5 day by ATP lite assay; type: cell-based; conditions: chlorocebus aethiops, cv-1, 60 h
[11] = test system: HT-1080; experiment: Cytotoxicity against human HT1080 cells at >100 uM after 2.5 day by ATP lite assay; type: cell-based; conditions: ht-1080, 60 h
[12] = Therapeutic index, ratio of TC50 for african green monkey CV1 cells to EC50 for GFP-expressing Vaccinia virus WR infected in african green monkey CV1 cells; type: cell-based, CV-1; conditions: read-out: TI
[13] = Therapeutic index, ratio of TC50 for human HT1080 cells to EC50 for GFP-expressing Vaccinia virus WR infected in human HT1080 cells; type: cell-based, HT-1080; conditions: read-out: TI
[14] = biological target: N1L (Vaccinia virus) (UniProt Q49PX0); experiment: Binding affinity to Vaccinia virus recombinant N1L expressed in Escherichia coli BL21 (DE3) assessed as protein melting temperature at 71 uM by differential scanning calorimetry; conditions: Orthopoxvirus vaccinia; in short: as §3
[15] = biological target: N1L (Vaccinia virus) (UniProt Q49PX0); experiment: Binding affinity to Vaccinia virus recombinant N1L expressed in Escherichia coli BL21 (DE3) assessed as effect on enthalpy of protein unfolding at 71 uM by differential scanning calorimetry; conditions: Orthopoxvirus vaccinia; in short: as §3
[16] = biological target: Apoptosis regulator Bcl-2 (Homo sapiens, UniProt P10415); experiment: Displacement of FITC-conjugated BH3-Bim peptide from human recombinant Bcl-2 expressed in Escherichia coli BL21 (DE3) by fluorescence polarization assay; in short: as §2
[17] = biological target: Bcl-2-like protein 1 (Homo sapiens, UniProt Q07817); experiment: Displacement of FITC-conjugated BH3-Bak peptide from human recombinant Bcl-XL expressed in Escherichia coli BL21 (DE3) by fluorescence polarization assay; in short: as §1
[18] = biological target: N1L (Vaccinia virus) (UniProt Q49PX0); experiment: Binding affinity to Vaccinia virus recombinant N1L expressed in Escherichia coli BL21 (DE3) assessed as protein melting temperature at 214 uM by differential scanning calorimetry; conditions: Orthopoxvirus vaccinia
In short: (§4)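 Differential scanning calorimetry of recombinant N1L at 1.0 mg/ml (71 μM) in PBS with 2 or 5% DMSO, plus 214 μM compound, against a DMSO-only reference. Scanned at 1 K/min under 3.0 atm. Melting temperature (Tm) is taken from the peak, and enthalpy of unfolding (ΔH) from the area under the DSC peak.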

[19] = biological target: N1L (Vaccinia virus) (UniProt Q49PX0); experiment: Binding affinity to Vaccinia virus recombinant N1L expressed in Escherichia coli BL21 (DE3) assessed as effect on enthalpy of protein unfolding at 214 uM by differential scanning calorimetry; conditions: Orthopoxvirus vaccinia; in short: as §4

Bcl-2-like protein 1, sequence (Q07817 whole entry): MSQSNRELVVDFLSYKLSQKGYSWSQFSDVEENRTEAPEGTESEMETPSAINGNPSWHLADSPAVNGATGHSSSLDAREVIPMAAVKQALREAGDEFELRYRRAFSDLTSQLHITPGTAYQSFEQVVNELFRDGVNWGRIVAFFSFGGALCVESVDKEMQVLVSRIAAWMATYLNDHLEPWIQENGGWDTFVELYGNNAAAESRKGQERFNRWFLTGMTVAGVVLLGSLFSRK
Apoptosis regulator Bcl-2, sequence (P10415 whole entry): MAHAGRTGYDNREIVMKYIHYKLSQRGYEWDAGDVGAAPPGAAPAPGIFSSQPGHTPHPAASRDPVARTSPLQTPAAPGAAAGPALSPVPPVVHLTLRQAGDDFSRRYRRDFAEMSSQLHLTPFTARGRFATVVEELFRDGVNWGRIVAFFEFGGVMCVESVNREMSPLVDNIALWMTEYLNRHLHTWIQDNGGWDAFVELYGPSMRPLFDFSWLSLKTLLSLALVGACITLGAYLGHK

| Compound | IC50 [1] | IC50 [2] | Tm [5] | Activity [6] | IC50 [7] | also measured |
| --- | --- | --- | --- | --- | --- | --- |
| COc1ccc(/C(=N/c2ccc(C)cc2)c2ccccc2)cc1 | 1.7 µM | 1.7 µM |  |  |  |  |
| Oc1cc(C(c2ccccc2)c2ccccc2)c2ccccc2c1O | 0.6 µM | 1.9 µM | 54.9 °C | inactive | 0.6 µM | Activity [3]: Active; IC50 [4]: 1.4 µM |
| COc1ccc2ccccc2c1-c1c(O)ccc2ccccc12 | 1.5 µM | 3.6 µM |  |  | 1.5 µM |  |
| COc1cc(-c2ccc3cc(OC)c(OC)c(OC)c3c2)cc(OC)c1OC | 0.9 µM | 1.6 µM | 56.3 °C | inactive | 0.9 µM | Activity [3]: Active; IC50 [4]: 1.7 µM; EC50 [8]: 13.2 µM; EC50 [9]: 16.9 µM; Activity [10]: Non-toxic; Activity [11]: Non-toxic |
| Oc1ccc(/C=N/c2ccccc2/N=C/c2ccc(O)c(O)c2)cc1O | 1.2 µM | 1.3 µM | 52.3 °C | inactive | 1.2 µM | EC50 [8]: 13.2 µM; EC50 [9]: 10.9 µM; Activity [10]: Non-toxic; Activity [11]: Non-toxic; selectivity ratio [12]: 5.6; selectivity ratio [13]: 5.6 |
| COc1ccc(C(C)c2cc(OC)c(OC)c(OC)c2)cc1 (stereo not given) | 5.6 µM | 6.6 µM |  |  | 5.6 µM | Activity [10]: Non-toxic; Activity [11]: Non-toxic; selectivity ratio [12]: 50; selectivity ratio [13]: 50 |
| COc1cc(C(c2ccccc2)c2ccccc2)c2ccccc2c1O | 1.8 µM | 2 µM |  |  | 1.8 µM | Tm [14]: 57.5 °C; Activity [15]: inactive |
| Oc1cc(Cc2ccccc2)c(Cc2ccccc2)cc1O | 0.9 µM | 1.8 µM | 48.6 °C | inactive | 0.9 µM | IC50 [4]: 0.6 µM; IC50 [16]: 4.7 µM; IC50 [17]: 8.5 µM |
| COc1cc(C(=N\c2ccccc2)/C(=N/c2ccccc2)c2cc(OC)c(OC)c(OC)c2)cc(OC)c1OC | 2.4 µM | 3.5 µM |  |  | 2.4 µM |  |
| COc1cc(C(c2ccc(O)c(OC)c2)c2ccc(O)c(OC)c2)ccc1O | 8.8 µM | 12.4 µM |  |  | 8.8 µM |  |
| COc1ccc(CCc2cc(OC)c(O)c(OC)c2)cc1 | 5 µM | 7.5 µM |  |  | 5 µM | Tm [18]: 54.4 °C; Activity [19]: inactive |
| Oc1ccc(/C=C/c2cc(O)cc(O)c2)cc1 [RESVERATROL] | 21.9 µM | 21.9 µM |  |  |  | IC50 [17]: 190 µM; Tm [18]: 54.2 °C; Activity [19]: inactive |
